# Source: ChEMBL document CHEMBL1142894, “Preparation of 5-aryl-3-alkylthio-l,2,4-triazoles and corresponding sulfones with antiinflammatory-analgesic activity” (Bioorg Med Chem, 2007)
# Active and inactive are the calls of the source. The rule behind the calls is not given here.
# Tested on: Mus musculus
# Test: Acute toxicity in Swiss albino mouse assessed as lethal effect at 25 mg/kg/day, po after 72 hrs
# Type: organism-based
# Design: route oral
# Details: in vivo
# Outline: (§1)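 Oral single dose suspended in 0.5% carboxymethylcellulose, given after a 24 h fast; food and water returned 1 h after dosing. Vehicle-only controls. Mice observed at 1 h, then once daily for 72 h, for toxic signs and mortality.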
row,Compound,Activity
1,CS(=O)(=O)c1nc(-c2cccc(Br)c2)n[nH]1,Non-toxic
2,CCSc1nc(-c2cccc(Br)c2)n[nH]1,Non-toxic
3,CS(=O)(=O)c1nc(-c2ccccc2)n[nH]1,Non-toxic
4,CSc1nc(-c2ccc(Br)cc2)n[nH]1,Non-toxic
5,CCSc1nc(-c2ccccc2)n[nH]1,Non-toxic
6,CSc1nc(-c2ccccc2)n[nH]1,Non-toxic

# Tested on: Mus musculus
# Test: Inhibition of carrageenan-induced paw edema in Swiss albino mouse at 100 mg/kg, po after 360 mins relative to control
# Type: functional
# Details: 6 h
# Outline: (§2)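 Oral dosing in 0.5% CMC; vehicle to controls. Then carrageenan (0.5 mg/25 ll, freshly suspended in 154 mM saline) injected into the right hind paw subplantar tissue; saline into the left paw. Right-left footpad thickness difference measured by dial gauge calliper every 90 min over 6 h. Inhibition % is relative to vehicle control. n = 6; mean ± SEM.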
row,Compound,inhibition in vivo at 100 mg/kg [%]
1,CSc1nc(-c2ccccc2)n[nH]1,20.9

# Tested on: Mus musculus
# Test: Antiinflammatory activity against carrageenan-induced paw edema in Swiss albino mouse assessed as swelling thickness at 100 mg/kg, po after 90 mins
# Type: functional
# Details: not given
# Outline: as §2
row,Compound,Activity
1,CS(=O)(=O)c1nc(-c2cccc(Br)c2)n[nH]1,48.2 10^-2mm
2,CCSc1nc(-c2cccc(Br)c2)n[nH]1,48.5 10^-2mm
3,CS(=O)(=O)c1nc(-c2ccccc2)n[nH]1,44.2 10^-2mm
4,CSc1nc(-c2ccc(Br)cc2)n[nH]1,46.9 10^-2mm
5,CCSc1nc(-c2ccccc2)n[nH]1,46 10^-2mm
6,CSc1nc(-c2ccccc2)n[nH]1,38.1 10^-2mm

# Tested on: Mus musculus
# Test: Gastric-ulcerogenic effect in Swiss albino mouse assessed as lesions at 100 mg/kg, po
# Type: functional, organism-based
# Design: dose 100 mg/kg
# Details: not given
# Outline: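 Mice killed under deep ether anesthesia 3 h after the writhing test; the oral dose in 0.5% CMC was the one used in that test. Stomachs removed, opened along the great curvature and examined under a dissecting microscope for lesions or bleeding. Reported as ratio of ulceration; n = 6.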
row,Compound,Activity
1,CS(=O)(=O)c1nc(-c2cccc(Br)c2)n[nH]1,Active
2,CCSc1nc(-c2cccc(Br)c2)n[nH]1,Active
3,CS(=O)(=O)c1nc(-c2ccccc2)n[nH]1,Active
4,CCSc1nc(-c2ccccc2)n[nH]1,Active

# Tested on: Mus musculus
# Test: Antiinflammatory activity against carrageenan-induced paw edema in Swiss albino mouse assessed as swelling thickness at 100 mg/kg, po after 360 mins
# Type: functional
# Details: not given
# Outline: as §2
row,Compound,Activity
1,CS(=O)(=O)c1nc(-c2cccc(Br)c2)n[nH]1,80.5 10^-2mm
2,CCSc1nc(-c2cccc(Br)c2)n[nH]1,58.3 10^-2mm
3,CS(=O)(=O)c1nc(-c2ccccc2)n[nH]1,56.7 10^-2mm
4,CSc1nc(-c2ccc(Br)cc2)n[nH]1,70.9 10^-2mm
5,CCSc1nc(-c2ccccc2)n[nH]1,54.7 10^-2mm
6,CSc1nc(-c2ccccc2)n[nH]1,54.4 10^-2mm

# Tested on: Mus musculus
# Test: Analgesic activity against p-benzoquinone-induced abdominal constriction in Swiss albino mouse assessed as number of writhings at 100 mg/kg, po
# Type: functional, Abdomen
# Details: not given
# Outline: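 Test samples given orally in 0.5% CMC; vehicle to controls. 60 min later, 2.5% (v/v) p-benzoquinone in distilled water, 0.1 ml/10 g, given i.p. Mice housed singly; writhes counted for 15 min starting 5 min after injection. Activity is % change from vehicle controls. n = 6; mean ± SEM.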
row,Compound,Activity
1,CS(=O)(=O)c1nc(-c2cccc(Br)c2)n[nH]1,48.2
2,CCSc1nc(-c2cccc(Br)c2)n[nH]1,51.5
3,CS(=O)(=O)c1nc(-c2ccccc2)n[nH]1,37.4
4,CSc1nc(-c2ccc(Br)cc2)n[nH]1,58.9
5,CCSc1nc(-c2ccccc2)n[nH]1,46.1
6,CSc1nc(-c2ccccc2)n[nH]1,40.2

# Tested on: Mus musculus
# Test: Inhibition of carrageenan-induced paw edema in Swiss albino mouse at 100 mg/kg, po after 180 mins relative to control
# Type: functional
# Details: 3 h
# Outline: as §2
row,Compound,inhibition in vivo at 100 mg/kg [%]
1,CS(=O)(=O)c1nc(-c2ccccc2)n[nH]1,12.2
2,CSc1nc(-c2ccccc2)n[nH]1,13.6

# Tested on: Mus musculus
# Test: Antiinflammatory activity against carrageenan-induced paw edema in Swiss albino mouse assessed as swelling thickness at 100 mg/kg, po after 180 mins
# Type: functional
# Details: not given
# Outline: as §2
row,Compound,Activity
1,CS(=O)(=O)c1nc(-c2cccc(Br)c2)n[nH]1,55.9 10^-2mm
2,CCSc1nc(-c2cccc(Br)c2)n[nH]1,52.3 10^-2mm
3,CS(=O)(=O)c1nc(-c2ccccc2)n[nH]1,45.2 10^-2mm
4,CSc1nc(-c2ccc(Br)cc2)n[nH]1,54.1 10^-2mm
5,CCSc1nc(-c2ccccc2)n[nH]1,48.3 10^-2mm
6,CSc1nc(-c2ccccc2)n[nH]1,44.5 10^-2mm

# Tested on: Mus musculus
# Test: Inhibition of p-benzoquinone-induced writhing in Swiss albino mouse at 100 mg/kg, po relative to control
# Type: functional
# Details: not given
# Outline: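 Mice, n = 6 per group, dosed orally with a suspension in 0.5% sodium CMC. 60 min later, 0.1 ml/10 g of 2.5% […] p-benzoquinone in distilled water given ip. Abdominal writhes counted per animal for 15 min, starting 5 min after injection. Expressed as % change in mean writhing count versus vehicle controls.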
row,Compound,inhibition in vivo at 100 mg/kg [%]
1,CS(=O)(=O)c1nc(-c2ccccc2)n[nH]1,20.9
2,CCSc1nc(-c2ccccc2)n[nH]1,2.5
3,CSc1nc(-c2ccccc2)n[nH]1,15

# Tested on: Mus musculus
# Test: Inhibition of carrageenan-induced paw edema in Swiss albino mouse at 100 mg/kg, po after 90 mins relative to control
# Type: functional
# Details: 1.5 h
# Outline: as §2
row,Compound,inhibition in vivo at 100 mg/kg [%]
1,CS(=O)(=O)c1nc(-c2ccccc2)n[nH]1,1.3
2,CSc1nc(-c2ccccc2)n[nH]1,14.9

# Tested on: Mus musculus
# Test: Acute toxicity in Swiss albino mouse assessed as lethal effect at 50 mg/kg/day, po after 72 hrs
# Type: organism-based
# Design: route oral
# Details: in vivo
# Outline: as §1
row,Compound,Activity
1,CS(=O)(=O)c1nc(-c2cccc(Br)c2)n[nH]1,Non-toxic
2,CCSc1nc(-c2cccc(Br)c2)n[nH]1,Non-toxic
3,CS(=O)(=O)c1nc(-c2ccccc2)n[nH]1,Non-toxic
4,CSc1nc(-c2ccc(Br)cc2)n[nH]1,Non-toxic
5,CCSc1nc(-c2ccccc2)n[nH]1,Non-toxic
6,CSc1nc(-c2ccccc2)n[nH]1,Non-toxic

# Tested on: Mus musculus
# Test: Acute toxicity in Swiss albino mouse assessed as lethal effect at 100 mg/kg/day, po after 72 hrs
# Type: organism-based
# Design: route oral
# Details: in vivo
# Outline: as §1
row,Compound,Activity
1,CS(=O)(=O)c1nc(-c2cccc(Br)c2)n[nH]1,Non-toxic
2,CCSc1nc(-c2cccc(Br)c2)n[nH]1,Non-toxic
3,CS(=O)(=O)c1nc(-c2ccccc2)n[nH]1,Non-toxic
4,CSc1nc(-c2ccc(Br)cc2)n[nH]1,Non-toxic
5,CCSc1nc(-c2ccccc2)n[nH]1,Non-toxic
6,CSc1nc(-c2ccccc2)n[nH]1,Non-toxic

# Tested on: Mus musculus
# Test: Antiinflammatory activity against carrageenan-induced paw edema in Swiss albino mouse assessed as swelling thickness at 100 mg/kg, po after 270 mins
# Type: functional
# Details: not given
# Outline: as §2
row,Compound,Activity
1,CS(=O)(=O)c1nc(-c2cccc(Br)c2)n[nH]1,65.8 10^-2mm
2,CCSc1nc(-c2cccc(Br)c2)n[nH]1,55.3 10^-2mm
3,CS(=O)(=O)c1nc(-c2ccccc2)n[nH]1,47.5 10^-2mm
4,CSc1nc(-c2ccc(Br)cc2)n[nH]1,63.3 10^-2mm
5,CCSc1nc(-c2ccccc2)n[nH]1,51.2 10^-2mm
6,CSc1nc(-c2ccccc2)n[nH]1,47.6 10^-2mm

# Tested on: Mus musculus
# Test: Acute toxicity in Swiss albino mouse assessed as lethal effect at 200 mg/kg/day, po after 72 hrs
# Type: organism-based
# Design: route oral
# Details: in vivo
# Outline: as §1
row,Compound,Activity
1,CS(=O)(=O)c1nc(-c2cccc(Br)c2)n[nH]1,Non-toxic
2,CCSc1nc(-c2cccc(Br)c2)n[nH]1,Non-toxic
3,CS(=O)(=O)c1nc(-c2ccccc2)n[nH]1,Non-toxic
4,CSc1nc(-c2ccc(Br)cc2)n[nH]1,Non-toxic
5,CCSc1nc(-c2ccccc2)n[nH]1,Non-toxic
6,CSc1nc(-c2ccccc2)n[nH]1,Non-toxic

# Tested on: Mus musculus
# Test: Inhibition of carrageenan-induced paw edema in Swiss albino mouse at 100 mg/kg, po after 270 mins relative to control
# Type: functional
# Details: 4.5 h
# Outline: as §2
row,Compound,inhibition in vivo at 100 mg/kg [%]
1,CS(=O)(=O)c1nc(-c2ccccc2)n[nH]1,19.2
2,CSc1nc(-c2ccccc2)n[nH]1,19
